Reference: ChEMBL document CHEMBL3352312, “Synthesis of linear and cyclic guazatine derivatives endowed with antibacterial activity” (Bioorg Med Chem Lett, 2014)

Tests used:
[1] = test system: Staphylococcus epidermidis; assay: Antibacterial activity against Staphylococcus epidermidis ATCC 14990 after 16 to 18 hrs by microbroth dilution method; assay type: functional
Method in brief: (§1)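 Broth microdilution in Mueller–Hinton broth following CLSI recommendations. Strains came from ATCC or CCUG collections or the authors' clinical isolates. Compounds were dissolved in DMSO as a 100 mg/ml stock and then diluted in culture medium. Inoculum was 5 × 10⁴ CFU/well. MIC was read after 16–18 h incubation at 35–37 °C.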

[2] = test system: Pseudomonas aeruginosa; assay: Antibacterial activity against Pseudomonas aeruginosa ATCC 27853 after 16 to 18 hrs by microbroth dilution method; assay type: functional; method in brief: as §1
[3] = test system: Bacillus subtilis; assay: Antibacterial activity against Bacillus subtilis ATCC 6633 after 16 to 18 hrs by microbroth dilution method; assay type: functional; method in brief: as §1
[4] = test system: Escherichia coli; assay: Antibacterial activity against Escherichia coli CCUGT after 16 to 18 hrs by microbroth dilution method; assay type: functional; method in brief: as §1
[5] = test system: Aeromonas hydrophila; assay: Antibacterial activity against Aeromonas hydrophila ATCC 7966 after 16 to 18 hrs by microbroth dilution method; assay type: functional; method in brief: as §1
[6] = test system: Klebsiella pneumoniae; assay: Antibacterial activity against Klebsiella pneumoniae ATCC 13833 after 16 to 18 hrs by microbroth dilution method; assay type: functional; method in brief: as §1
[7] = test system: Elizabethkingia meningoseptica; assay: Antibacterial activity against Elizabethkingia meningoseptica CCUG 4310 after 16 to 18 hrs by microbroth dilution method; assay type: functional; method in brief: as §1
[8] = test system: Streptococcus pyogenes; assay: Antibacterial activity against Streptococcus pyogenes ATCC 12344 after 16 to 18 hrs by microbroth dilution method; assay type: functional; method in brief: as §1
[9] = test system: Enterococcus faecalis; assay: Antibacterial activity against Enterococcus faecalis ATCC 19433 after 16 to 18 hrs by microbroth dilution method; assay type: functional; method in brief: as §1
[10] = test system: Acinetobacter baumannii; assay: Antibacterial activity against Acinetobacter baumannii ATCC 17978 after 16 to 18 hrs by microbroth dilution method; assay type: functional; method in brief: as §1
[11] = Apparent permeability of the compound assessed as membrane retention at pH 7.4 after 5 hrs by PAMPA; assay type: physicochemical; conditions: pH 7.4, 5 h
Method in brief: (§2)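 Parallel artificial membrane permeability assay run at physiological pH 7.4 and at alkaline pH 10.0, the duodenal-like condition, as a gastrointestinal permeability model. Apparent permeability (P_app) is reported in nm/s, together with the percentage of compound retained in the membrane.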

[12] = Apparent permeability of the compound at pH 10.0 after 5 hrs by PAMPA; assay type: physicochemical; method in brief: as §2
[13] = Apparent permeability of the compound assessed as membrane retention at pH 10.0 after 5 hrs by PAMPA; assay type: physicochemical; conditions: pH 10, 5 h; method in brief: as §2
[14] = Apparent permeability of the compound at pH 7.4 after 5 hrs by PAMPA; assay type: physicochemical; method in brief: as §2
[15] = test system: Alcaligenes faecalis; assay: Antibacterial activity against expanded-spectrum cephalosporin/carbapenem/monobactam-resistant Alcaligenes faecalis 424/98 after 16 to 18 hrs by microbroth dilution method; assay type: functional
Method in brief: (§3)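 Broth microdilution MIC per CLSI in Mueller–Hinton broth. Inoculum 5 × 10⁴ CFU/well. Compounds dissolved in DMSO at 100 mg/ml, then diluted in culture medium. Plates incubated 16–18 h at 35–37 °C before reading the MIC. Strains were taken from ATCC or CCUG collections or from the authors' clinical isolate collection.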

[16] = test system: Acinetobacter baumannii; assay: Antibacterial activity against penicillin/expanded-spectrum cephalosporin/carbapenem/aztreonam/aminoglycoside/fluoroquinolone/fosfomycin/trimethoprim/sulfamethoxazole-resistant Acinetobacter baumannii AC-54/97 after 16 to 18 hrs by microbroth dilution method; assay type: functional; method in brief: as §3
[17] = test system: Enterobacter cloacae; assay: Antibacterial activity against penicillin/CEPH/carbapenem/aminoglycoside/fluoroquinolone-resistant Enterobacter cloacae VA-417/02 after 16 to 18 hrs by microbroth dilution method; assay type: functional; method in brief: as §3
[18] = test system: Klebsiella pneumoniae; assay: Antibacterial activity against penicillin/expanded-spectrum cephalosporin/carbapenem/aminoglycoside/fluoroquinolone/trimethoprim/sulfamethoxazole-resistant Klebsiella pneumoniae 7023 after 16 to 18 hrs by microbroth dilution method; assay type: functional; method in brief: as §3
[19] = test system: Pseudomonas aeruginosa; assay: Antibacterial activity against penicillin/expanded-spectrum cephalosporin/carbapenem/monobactam/aminoglycoside/fluoroquinolone-resistant Pseudomonas aeruginosa VR-143/97 after 16 to 18 hrs by microbroth dilution method; assay type: functional; method in brief: as §3
[20] = test system: Pseudomonas aeruginosa; assay: Antibacterial activity against penicillin/expanded-spectrum cephalosporin/carbapenem/aminoglycoside-resistant Pseudomonas aeruginosa 101/1477 after 16 to 18 hrs by microbroth dilution method; assay type: functional; method in brief: as §3
[21] = test system: Achromobacter xylosoxidans; assay: Antibacterial activity against penicillin/expanded-spectrum cephalosporin/carbapenem/aminoglycoside-resistant Achromobacter xylosoxidans AX 22 after 16 to 18 hrs by microbroth dilution method; assay type: functional; method in brief: as §3
[22] = test system: Stenotrophomonas maltophilia; assay: Antibacterial activity against penicillin/expanded-spectrum cephalosporin/carbapenem/monobactam/aminoglycoside/trimethoprim/sulfamethoxazole/fosfomycin-resistant Stenotrophomonas maltophilia 634/08 after 16 to 18 hrs by microbroth dilution method; assay type: functional; method in brief: as §3

| Compound | MIC [1] [µg/mL] | MIC [2] [µg/mL] | MIC [3] [µg/mL] | MIC [4] [µg/mL] | MIC [5] [µg/mL] | MIC [6] [µg/mL] | MIC [7] [µg/mL] | MIC [8] [µg/mL] | MIC [9] [µg/mL] | MIC [10] [µg/mL] | other results |
| --- | --- | --- | --- | --- | --- | --- | --- | --- | --- | --- | --- |
| CC(C)=CCNC(=N)NCCCCCCN1CCCCCCCCNC(=N)NC1=O.O=C(O)C(F)(F)F.O=C(O)C(F)(F)F | 16 | > 256 | 64 | 256 | > 256 | > 256 | > 256 | 8 | 16 | 256 |  |
| CO[C@H]1/C=C/O[C@@]2(C)Oc3c(C)c(O)c4c(O)c(c5c(nc6cc(C)ccn65)c4c3C2=O)NC(=O)/C(C)=C\C=C\[C@H](C)[C@H](O)[C@@H](C)[C@@H](O)[C@@H](C)[C@H](OC(C)=O)[C@@H]1C [RIFAXIMIN] |  |  |  |  |  |  |  |  |  |  | Papp [11]: 0%; Papp at 5 h [12]: 0.012 ×10⁻⁶ cm/s; Papp [13]: 0%; Papp at 5 h [14]: 0.006 ×10⁻⁶ cm/s |
| CN(CCCCCCCCNCCCCCCCCNC(=N)N)C(=N)NCC1CC1.O=C(O)C(F)(F)F.O=C(O)C(F)(F)F.O=C(O)C(F)(F)F | 8 | 8 | 256 | > 256 | > 256 | 8 | 32 | 8 | 4 | 256 |  |
| C=C(C)CNC(=N)NCCCCCCCCNCCCCCCCCNC(=N)N.O=C(O)C(F)(F)F.O=C(O)C(F)(F)F.O=C(O)C(F)(F)F | 64 | > 256 | 64 | 128 | > 256 | 256 | > 256 | 16 | 256 | > 256 |  |
| N=C(N)NCCCCCCCCNCCCCCCCCNC(=N)NCc1ccccc1.O=C(O)C(F)(F)F.O=C(O)C(F)(F)F.O=C(O)C(F)(F)F | 4 | 64 | 4 | 8 | 64 | 16 |  | 1 | 16 | 64 |  |
| CCNC(=N)NCCCCCCN1CCCCCCCCNC(=N)NC1=O.O=C(O)C(F)(F)F.O=C(O)C(F)(F)F | 32 | > 256 | 64 | > 256 | > 256 | > 256 | > 256 | 16 | 128 | > 256 |  |
| C=C(C)CNC(=N)NCCCCCCCCN1CCCCCCCCNC(=N)NC1=O.O=C(O)C(F)(F)F.O=C(O)C(F)(F)F | 0.5 | 8 | 0.5 | 0.5 | 4 | 1 | 32 | 0.5 | 1 | 8 | MIC [15]: 4 µg/mL; MIC [16]: 4 µg/mL; MIC [17]: 1 µg/mL; MIC [18]: 1 µg/mL; MIC [19]: 8 µg/mL; MIC [20]: 8 µg/mL; MIC [21]: 8 µg/mL; MIC [22]: 4 µg/mL |
| C#CCNC(=N)NCCCCCCCCNCCCCCCCCNC(=N)N.O=C(O)C(F)(F)F.O=C(O)C(F)(F)F.O=C(O)C(F)(F)F | 4 | 256 | 4 | 16 | 256 | 32 | > 256 | 2 | 16 | 128 |  |
| O=C(N[C@H](CO)[C@H](O)c1ccc([N+](=O)[O-])cc1)C(Cl)Cl [CHLORAMPHENICOL] |  |  |  |  |  |  |  |  |  |  | Papp [11]: 0%; Papp at 5 h [12]: 0.057 ×10⁻⁶ cm/s; Papp [13]: 0%; Papp at 5 h [14]: 0.03 ×10⁻⁶ cm/s |
| C=C(C)CNC(=N)NCCCCCCN1CCCCCCCCNC(=N)NC1=O.O=C(O)C(F)(F)F.O=C(O)C(F)(F)F | 16 | > 256 | 16 | 256 | > 256 | > 256 | > 256 | 8 | 64 | 256 |  |
| CN(CCCCCCCCNCCCCCCCCNC(=N)N)C(=N)NCc1ccccc1.O=C(O)C(F)(F)F.O=C(O)C(F)(F)F.O=C(O)C(F)(F)F | 32 | 32 | > 256 | > 256 | 256 | 32 | 64 | 16 | 16 | 128 |  |
| C/C=C/CNC(=N)NCCCCCCN1CCCCCCCCNC(=N)NC1=O.O=C(O)C(F)(F)F.O=C(O)C(F)(F)F | 16 | > 256 | 16 | 256 | > 256 | > 256 | 256 | 32 | 32 | 256 |  |
| N=C(NCCCCCCCCNCCCCCCCCNC(=N)NCC1CC1)NCC1CC1.O=C(O)C(F)(F)F.O=C(O)C(F)(F)F.O=C(O)C(F)(F)F | > 256 | > 256 | > 256 | > 256 | > 256 | > 256 | > 256 | > 256 | > 256 | > 256 |  |
| C/C=C/CNC(=N)NCCCCCCCCN1CCCCCCCCNC(=N)NC1=O.O=C(O)C(F)(F)F.O=C(O)C(F)(F)F | 4 | 256 | 4 | 64 | 64 | 32 | 128 | 2 | 8 | 32 |  |
| N=C(NCCCCCCCCN1CCCCCCCCNC(=N)NC1=O)NCC1CC1.O=C(O)C(F)(F)F.O=C(O)C(F)(F)F | 8 | > 256 | 4 |  |  | 128 |  | 32 | 32 | 64 |  |
| N=C(N)NCCCCCCNCCCCCCNC(=N)NCC1CC1.O=C(O)C(F)(F)F.O=C(O)C(F)(F)F.O=C(O)C(F)(F)F | 256 | > 256 | > 256 | > 256 | > 256 | 256 | > 256 | 32 | 16 | > 256 |  |
| C#CCNC(=N)NCCCCCCN1CCCCCCCCNC(=N)NC1=O.O=C(O)C(F)(F)F.O=C(O)C(F)(F)F | 32 | > 256 | 64 | > 256 | > 256 | > 256 | > 256 | 16 | 128 | > 256 |  |
| N=C(NCCCCCCCCN1CCCCCCCCNC(=N)NC1=O)NCC1CCC1.O=C(O)C(F)(F)F.O=C(O)C(F)(F)F | 4 | > 256 | 4 | 64 | 64 | 32 | 256 | 2 | 8 | 32 |  |
| C=CCNC(=N)NCCCCCCCCN1CCCCCCCCNC(=N)NC1=O.O=C(O)C(F)(F)F.O=C(O)C(F)(F)F | 16 | > 256 | 1 |  |  | 128 |  | 4 | 128 | 64 |  |
| C#CCNC(=N)N(C)CCCCCCCCNCCCCCCCCNC(=N)N.O=C(O)C(F)(F)F.O=C(O)C(F)(F)F.O=C(O)C(F)(F)F | 16 | 32 | 256 | > 256 | > 256 | 16 | 64 | 16 | 8 | 256 |  |
